According to ChEMBL document CHEMBL1955718, “Discovery of new orally effective analgesic and anti-inflammatory hybrid furoxanyl N-acylhydrazone derivatives” (Bioorg Med Chem, 2012):
Activity calls are given as the source filed them.

Experiments:
Mus musculus [1] = assay: Analgesic activity in albino mouse assessed as inhibition of acetic acid-induced abdominal constriction at 100 umol/kg, po administered 1 hr before acetic acid challenge measured after 30 mins relative to control; format: functional; conditions: Abdomen
Summary of the method: (§1)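 Albino mice of both sexes (18–23 g) were dosed orally as a suspension in 5% arabic gum in saline, with vehicle controls. After 1 h they received 0.6% acetic acid ip (0.1 mL/10 g). Constrictions were counted for 20 min starting 10 min after injection. Data are % inhibition vs vehicle, mean ± SEM, Student t-test.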

[2] = Cytotoxicity against human HT-29 cells expressing NF-kappaB-hrGFP assessed as highest non-cytotoxic dose for 100% cell survival after 24 hrs by MTT assay; format: cell-based; conditions: read-out: Activity
Summary of the method: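 HT-29 cells stably carrying pNF-κB-hrGFP, seeded at 0.5 × 10^6/mL in DMEM with 10% FBS, grown 24 h at 37 °C, 5% CO2. Compounds added in DMSO (<0.5% v/v final) at 12.5–400 µM for 24 h. Viability by MTT reduction (2 h), formazan dissolved in DMSO/glycine buffer, read at 560 nm.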

HT-29 [3] = assay: Pro-inflammatory activity in NFkappaB-GFP transfected human HT-29 cells at 25 to 400 uM after 24 hrs by propidium iodide staining-based flow cytometric analysis; format: ADME, cell-based; conditions: ht-29, 24 h
Summary of the method: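 Reporter HT-29-NF-κB-hrGFP cells given compound alone, without TNF-α, for 18–24 h at 37 °C after the same 2 h pre-incubation. GFP-positive live (propidium iodide-excluding) cells counted by flow cytometry; IL-8 in supernatant measured by bead-based flow cytometry.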

HT-29 [4] = assay: Inhibition of NF-kappaB activation expressed in human HT-29 cells assessed as inhibition of TNFalpha-stimulated IL8 release at 50 uM after 24 hrs by flow cytometric analysis relative to control; format: cell-based
Summary of the method: (§2)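 Reporter HT-29-NF-κB-hrGFP cells pretreated 2 h with compound (DMSO <0.5%) at the highest concentration with 100% survival, then stimulated with TNF-α (3 ng/mL final) for 18–24 h at 37 °C. IL-8 in clarified supernatant measured by flow cytometric bead assay (500 events). Expressed as % of TNF-α/DMSO control ± SD; thalidomide as reference.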

[5] = Induction of NO release in 0.1 M Tris-HCl and 0.1 mM DTPA at pH 7.4 measured for 20 mins in presence of cysteine; format: physicochemical; conditions: buffer, pH 7.4, 20 min
Summary of the method: (§3)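 Electrochemical NO detection with an ISO-NOP sensor. Compounds in DMSO added to 0.1 M Tris-HCl, 0.1 mM DTPA at pH 7.4 or 8.3. Cysteine (300 or 100 µM) added and NO recorded for 20 min at 25 or 37 °C; compound:Cys ratio 1:1 at 25 °C, with 3:1 and 37 °C runs also made.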

HT-29 [6] = assay: Inhibition of TNF-alpha-induced NFkappaB activation expressed in human HT-29 cells coexpressing hrGFP at 50 uM after 24 hrs by propidium iodide staining-based flow cytometric analysis relative to control; format: cell-based
Summary of the method: (§4)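 HT-29 cells stably expressing NF-κB-driven hrGFP given compound (DMSO <0.5%) for 2 h at the maximum non-cytotoxic concentration, then TNF-α at 3 ng/mL final for 18–24 h. Cells trypsinised and stained with propidium iodide; 5000 events gated on FSC/SSC. The %GFP-positive among PI-excluding live cells is normalised to TNF-α/DMSO control, ± SD.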

Rattus norvegicus [7] = assay: Antiinflammatory activity in albino rat assessed as inhibition of carrageenan-induced paw edema at 100 umol/kg, po administered 1 hr before carrageenan challenge measured after 3 hrs by plethysmometric analysis relative to control; format: functional
Summary of the method: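 Albino rats of both sexes (150–200 g) were dosed orally as a suspension in 1% Tween 80 in saline, with vehicle controls. After 1 h, 0.1 mL 1% carrageenan or saline was injected subplantar. Paw volume was read by glass plethysmometer at 3 h. Edema = carrageenan-paw minus saline-paw volume; % inhibition vs vehicle; Student t-test.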

[8] = Cytotoxicity against mouse […] cells after 48 hrs by MTT assay; format: cell-based
Summary of the method: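 J774 macrophages in DMEM (4 mM L-glutamine, 10% heat-inactivated FBS) were seeded at 1 × 10^5 cells/well and grown for 48 h at 37 °C, 5% CO2. They were then exposed to compounds at 25–400 µM for 48 h. MTT (0.1 mg/mL final) was added for 3 h, formazan was dissolved in DMSO/glycine buffer pH 10.5, and absorbance was read at 560 nm to give an IC50.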

[9] = Induction of NO release in 0.1 M Tris-HCl and 0.1 mM DTPA at pH 8.3 measured for 20 mins in presence of cysteine; format: physicochemical; conditions: buffer, pH 8.3, 20 min; summary of the method: as §3
Rattus norvegicus [10] = assay: Antihyperalgesic activity against carrageenan-induced thermal hyperalgesia in Wistar rat assessed as latency of withdrawal response at 100 umol/kg, po administered 1 hr before carrageenan challenge measured after 30 to 240 mins by hot plate test; format: functional, organism-based
Summary of the method: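 Wistar rats of both sexes (150–200 g) dosed orally at 100 µmol/kg as suspension in 5% arabic gum in saline, vehicle controls. After 1 h, 1% carrageenan (1 mg/paw) or saline injected subplantar. Left hind paw withdrawal latency on hot plate at 51 ± 0.1 °C read at 0–240 min, 20 s cut-off. Δ latency = time-0 latency minus later latency; mean ± SEM, n = 8–10; Student t-test.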

Glycine max = assay: Inhibition of soybean lipoxygenase using arachidonic acid as substrate at 50 uM
Summary of the method: (§5)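 Soybean 15-lipoxygenase kit assay, arachidonic acid substrate, H2O2 as lipoxygenating agent in 0.1 M Tris-HCl pH 7.4. Single-point screen at 50 µM. IC50 found by varying concentration over 10–100 µM. Quercetin at 4 µM as positive control; duplicate means; Student t-test.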

[11] = Solubility of the compound in soybean lipoxygenase assay buffer at pH 7.4 at >50 uM; format: physicochemical
HT-29 [12] = assay: Inhibition of TNFalpha-induced NF-kappaB activation expressed in human HT-29 cells coexpressing hrGFP at 100 uM after 24 hrs by propidium iodide staining-based flow cytometric analysis relative to control; format: cell-based; summary of the method: as §4
HT-29 [13] = assay: Inhibition of NF-kappaB activation expressed in human HT-29 cells assessed as inhibition of TNFalpha-stimulated IL8 release at 100 uM after 24 hrs by flow cytometric analysis relative to control; format: cell-based; summary of the method: as §2
HT-29 [14] = assay: Inhibition of TNFalpha-induced NF-kappaB activation expressed in human HT-29 cells coexpressing hrGFP at 200 uM after 24 hrs by propidium iodide staining-based flow cytometric analysis relative to control; format: cell-based; summary of the method: as §4
[15] = Inhibition of soybean lipoxygenase using arachidonic acid as substrate; parameters: species or system Glycine max; summary of the method: as §5
HT-29 [16] = assay: Inhibition of NF-kappaB activation expressed in human HT-29 cells assessed as inhibition of TNFalpha-stimulated IL8 release at 25 uM after 24 hrs by flow cytometric analysis relative to control; format: cell-based; summary of the method: as §2
HT-29 [17] = assay: Inhibition of TNF-alpha-induced NFkappaB activation expressed in human HT-29 cells coexpressing hrGFP at 25 uM after 24 hrs by propidium iodide staining-based flow cytometric analysis relative to control; format: cell-based; summary of the method: as §4
Mus musculus [18] = assay: Analgesic activity in albino mouse assessed as inhibition of acetic acid-induced abdominal constriction at 100 umol/kg, po administered 1 hr before acetic acid challenge measured after 60 mins relative to control; format: functional; conditions: Abdomen; summary of the method: as §1
[19] = molecular target: T1, Prostaglandin G/H synthase 1 (Ovis aries) (UniProt P05979); conditions: 0.1 uM
T1 sequence (whole entry): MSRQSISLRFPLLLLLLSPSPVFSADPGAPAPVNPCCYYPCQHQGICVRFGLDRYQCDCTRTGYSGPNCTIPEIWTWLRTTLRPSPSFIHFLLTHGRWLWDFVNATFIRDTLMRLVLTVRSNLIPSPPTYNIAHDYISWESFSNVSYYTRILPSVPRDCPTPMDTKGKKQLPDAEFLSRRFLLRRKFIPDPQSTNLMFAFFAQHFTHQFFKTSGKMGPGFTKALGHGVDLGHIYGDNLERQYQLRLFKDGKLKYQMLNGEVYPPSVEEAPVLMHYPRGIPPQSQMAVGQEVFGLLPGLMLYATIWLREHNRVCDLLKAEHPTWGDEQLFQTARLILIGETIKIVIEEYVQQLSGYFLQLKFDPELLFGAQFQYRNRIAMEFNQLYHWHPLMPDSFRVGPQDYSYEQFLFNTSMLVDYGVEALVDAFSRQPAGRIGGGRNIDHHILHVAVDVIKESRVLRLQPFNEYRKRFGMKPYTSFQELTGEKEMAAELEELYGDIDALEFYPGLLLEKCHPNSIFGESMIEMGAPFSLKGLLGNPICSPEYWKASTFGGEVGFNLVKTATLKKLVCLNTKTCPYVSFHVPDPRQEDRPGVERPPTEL

SMILES: O=C(N/N=C/c1ccc2no[n+]([O-])c2c1)c1cccnc1
- inhibition in vivo at 100 µmol/kg (Mus musculus [1]): 35%
- MNTC at 24 h [2]: 50 µM
- Activity (HT-29 [3]): Non-toxic
- inhibition (HT-29 [4]): 29%
- Activity [5]: 0 nM/min
- NF-kappaB activation (% of TNF-alpha control) (HT-29 [6]): 66%
- inhibition in vivo at 100 µmol/kg (Rattus norvegicus [7]): 0%
- IC50 [8]: 31 µM
- Activity [9]: 0.64 nM/min
- Activity (Rattus norvegicus [10]): inactive
- inhibition (Glycine max): 0%

SMILES: Cc1c(/C=N/NC(=O)c2cccnc2)no[n+]1[O-] (mixture of isomers)
- solubility [11]: Insoluble
- MNTC at 24 h [2]: 100 µM
- NF-kappaB activity (% of TNF-alpha control) (HT-29 [12]): 112%
- Activity (HT-29 [3]): Non-toxic
- IC50 [8]: > 400 µM
- inhibition (HT-29 [13]): 105%
- inhibition (Glycine max): 22%

SMILES: Cc1[nH]cnc1C(=O)N/N=C/c1c(-c2ccccc2)no[n+]1[O-]
- MNTC at 24 h [2]: 200 µM
- Activity (HT-29 [3]): Non-toxic
- IC50 [8]: > 400 µM
- inhibition (HT-29 [14]): 103%

SMILES: O=C(N/N=C/c1c(-c2ccccc2)no[n+]1[O-])c1cccnc1
- MNTC at 24 h [2]: 25 µM
- Activity (HT-29 [3]): Non-toxic
- IC50 [15]: > 100 µM
- inhibition (HT-29 [16]): 138%
- IC50 [8]: 195 µM
- inhibition (HT-29 [17]): 114%
- inhibition (Glycine max): 14%

SMILES: Cc1c(C(=O)N/N=C/c2ccccc2O)no[n+]1[O-]
- solubility [11]: Insoluble
- MNTC at 24 h [2]: 100 µM
- NF-kappaB activity (% of TNF-alpha control) (HT-29 [12]): 55%
- Activity (HT-29 [3]): Non-toxic
- IC50 [8]: 246 µM
- inhibition (Glycine max): 37%

SMILES: COc1ccc2c(c1)c(CC(=O)O)c(C)n2C(=O)c1ccc(Cl)cc1 [INDOMETHACIN]
- inhibition in vivo at 100 µmol/kg (Mus musculus [18]): 44%
- inhibition in vivo at 100 µmol/kg (Rattus norvegicus [7]): 61%
- inhibition [19]: 49.7%
